Test results: ChEMBL document CHEMBL1287782, “Design, synthesis, and characterization of BK channel openers based on oximation of abietane diterpene derivatives” (Bioorg Med Chem, 2010)

Each compound was assayed against Calcium-activated potassium channel subunit alpha-1 (Homo sapiens) (UniProt Q12791) (assay: Activation of human BK alpha channel expressed in CHO-K1 cells assessed as ionic current at 30 uM by patch clamp electrophysiological assay relative to control).
Format: cell-based
How it was run: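 Automated population patch clamp (64-hole PPC) on CHO-K1 cells stably expressing hBKα. Internal (mM): 140 KCl, 1.0 MgCl2, 20 HEPES, pH 7.25–7.3. External (mM): 137 NaCl, 4.0 KCl, 1.0 MgCl2, 2.0 CaCl2, 10 glucose, 20 HEPES, pH 7.4. Cells suspended in external solution with 20 µM BAPTA-AM before loading. Step to +100 mV from holding potential; current at 30 µM compound as % of drug-free control; n = 8.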

Calcium-activated potassium channel subunit alpha-1 (Homo sapiens), sequence (Q12791 whole entry): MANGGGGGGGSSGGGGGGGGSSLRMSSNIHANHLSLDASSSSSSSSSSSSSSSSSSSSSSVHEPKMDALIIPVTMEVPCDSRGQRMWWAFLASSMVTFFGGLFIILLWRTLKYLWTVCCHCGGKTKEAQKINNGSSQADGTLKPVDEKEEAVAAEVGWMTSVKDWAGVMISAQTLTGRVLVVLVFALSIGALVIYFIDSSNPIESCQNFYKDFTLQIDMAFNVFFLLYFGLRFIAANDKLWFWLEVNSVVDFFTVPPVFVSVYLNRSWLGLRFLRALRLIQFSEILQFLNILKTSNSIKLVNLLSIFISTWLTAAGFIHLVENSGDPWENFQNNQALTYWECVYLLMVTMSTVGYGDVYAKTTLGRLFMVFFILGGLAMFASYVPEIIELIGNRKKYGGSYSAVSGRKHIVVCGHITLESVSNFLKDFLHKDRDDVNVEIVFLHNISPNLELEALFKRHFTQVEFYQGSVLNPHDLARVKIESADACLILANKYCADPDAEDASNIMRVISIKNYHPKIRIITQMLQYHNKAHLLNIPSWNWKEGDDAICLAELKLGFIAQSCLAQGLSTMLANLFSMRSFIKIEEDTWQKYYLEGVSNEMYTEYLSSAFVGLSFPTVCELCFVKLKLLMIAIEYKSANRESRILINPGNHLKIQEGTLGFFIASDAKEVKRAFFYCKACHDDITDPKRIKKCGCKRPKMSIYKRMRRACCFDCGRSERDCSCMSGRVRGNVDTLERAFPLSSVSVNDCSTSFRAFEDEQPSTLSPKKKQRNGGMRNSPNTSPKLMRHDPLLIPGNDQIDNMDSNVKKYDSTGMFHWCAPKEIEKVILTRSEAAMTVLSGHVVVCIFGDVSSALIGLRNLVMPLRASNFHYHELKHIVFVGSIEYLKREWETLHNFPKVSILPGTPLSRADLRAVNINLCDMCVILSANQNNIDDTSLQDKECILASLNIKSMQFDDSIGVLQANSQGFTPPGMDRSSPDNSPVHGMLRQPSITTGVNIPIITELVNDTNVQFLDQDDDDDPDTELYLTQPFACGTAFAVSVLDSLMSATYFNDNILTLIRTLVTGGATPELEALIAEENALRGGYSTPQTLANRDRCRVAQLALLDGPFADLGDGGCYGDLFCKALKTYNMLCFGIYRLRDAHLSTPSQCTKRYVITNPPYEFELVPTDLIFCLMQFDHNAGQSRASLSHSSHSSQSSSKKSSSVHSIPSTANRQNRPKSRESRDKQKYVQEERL

SMILES	Activity [%]
CC(C)c1c(Cl)cc2c(c1Cl)/C(=N/OCC1CC1)C[C@H]1[C@](C)(C(=O)O)CCC[C@]21C	181
C#CCO/N=C1\C[C@H]2[C@](C)(C(=O)O)CCC[C@]2(C)c2ccc(C(C)C)cc21	142
CCO/N=C1\C[C@H]2[C@](C)(C(=O)O)CCC[C@]2(C)c2cc(Cl)c(C(C)C)c(Cl)c21	212
CC(C)O/N=C1\C[C@H]2[C@](C)(C(=O)O)CCC[C@]2(C)c2cc(Cl)c(C(C)C)c(Cl)c21	184
CCCCCCCO/N=C1\C[C@H]2[C@](C)(C(=O)O)CCC[C@]2(C)c2cc(Cl)c(C(C)C)c(Cl)c21	111
CO/N=C1\C[C@H]2[C@@](C)(C(=O)O)CCC[C@]2(C)c2cc(O)ccc21	103
CC(C)c1c(Cl)c(Cl)c2c(c1Cl)/C(=N/O)C[C@H]1[C@](C)(C(=O)O)CCC[C@]21C	229
CO/N=C1\C[C@H]2[C@](C)(C(=O)O)CCC[C@]2(C)c2c(Cl)c(Cl)c(C(C)C)c(Cl)c21	235
CC(C)c1ccc2c(c1)C(=O)C[C@H]1[C@](C)(C(=O)O)CCC[C@]21C	100
CO/N=C1\C[C@H]2[C@@](C)(C(=O)O)CCC[C@]2(C)c2cc(OCCCc3ccccc3)ccc21	151
CC(C)c1c(Cl)cc2c(c1Cl)/C(=N/OCC1CCCCC1)C[C@H]1[C@](C)(C(=O)O)CCC[C@]21C	129
CC(C)c1c(Cl)cc2c(c1Cl)/C(=N/OCc1ccccc1)C[C@H]1[C@](C)(C(=O)O)CCC[C@]21C	151
CO/N=C1\C[C@H]2[C@](C)(C(=O)O)CCC[C@]2(C)c2cc(Br)c(C(C)C)cc21	216
C[C@]1(C(=O)O)CCC[C@]2(C)c3cc(OCCCc4ccccc4)ccc3/C(=N/OCCCc3ccccc3)C[C@@H]12	134
CC(C)=CCO/N=C1\C[C@H]2[C@@](C)(C(=O)O)CCC[C@]2(C)c2cc(OCCCc3ccccc3)ccc21	138
CCCO/N=C1\C[C@H]2[C@](C)(C(=O)O)CCC[C@]2(C)c2cc(Cl)c(C(C)C)c(Cl)c21	192
C=CCO/N=C1\C[C@H]2[C@](C)(C(=O)O)CCC[C@]2(C)c2ccc(C(C)C)cc21	182
CC(C)c1ccc2c(c1)/C(=N/OCCCc1ccccc1)C[C@H]1[C@](C)(C(=O)O)CCC[C@]21C	143
C=CCO/N=C1\C[C@H]2[C@@](C)(C(=O)O)CCC[C@]2(C)c2cc(OCCCc3ccccc3)ccc21	160

SMILES	Activity [%]
C=CCO/N=C1\C[C@H]2[C@](C)(C(=O)O)CCC[C@]2(C)c2cc(Br)c(C(C)C)cc21	237
CC(C)c1cc2c(cc1Br)[C@@]1(C)CCC[C@@](C)(C(=O)O)[C@@H]1C/C2=N\O	162
CC(C)c1cc2c(cc1Br)[C@@]1(C)CCC[C@@](C)(C(=O)O)[C@@H]1CC2=O	166
C[C@]1(C(=O)O)CCC[C@]2(C)c3cc(OCCCc4ccccc4)ccc3/C(=N/O)C[C@@H]12	134
CO/N=C1\C[C@H]2[C@](C)(C(=O)O)CCC[C@]2(C)c2cc(Cl)c(C(C)C)c(Cl)c21	213
C[C@]1(C(=O)O)CCC[C@]2(C)c3cc(OCCCc4ccccc4)ccc3/C(=N/OCc3ccccc3)C[C@@H]12	152
CC(C)c1ccc2c(c1)/C(=N/OCc1ccccc1)C[C@H]1[C@](C)(C(=O)O)CCC[C@]21C	123
C[C@]1(C(=O)O)CCC[C@]2(C)c3cc(OCCCc4ccccc4)ccc3/C(=N/OCCCc3ccccc3)C(O)[C@@H]12 (some centres not stated)	107
CO/N=C1/c2ccc(OCCCc3ccccc3)cc2[C@@]2(C)CCC[C@](C)(C(=O)O)[C@@H]2C1O (some centres not stated)	125
C=CCO/N=C1\C[C@H]2[C@](C)(C(=O)O)CCC[C@]2(C)c2cc(Cl)c(C(C)C)c(Cl)c21	297
CC(C)c1c(Cl)cc2c(c1Cl)C(=O)C[C@H]1[C@](C)(C(=O)O)CCC[C@]21C	124
C#CCO/N=C1\C[C@H]2[C@](C)(C(=O)O)CCC[C@]2(C)c2cc(Cl)c(C(C)C)c(Cl)c21	261
CC(C)c1c(Cl)cc2c(c1Cl)/C(=N/O)C[C@H]1[C@](C)(C(=O)O)CCC[C@]21C	137
CC(C)=CCO/N=C1\C[C@H]2[C@](C)(C(=O)O)CCC[C@]2(C)c2cc(Cl)c(C(C)C)c(Cl)c21	126
C#CCO/N=C1\C[C@H]2[C@@](C)(C(=O)O)CCC[C@]2(C)c2cc(OCCCc3ccccc3)ccc21	166
CC(C)CCO/N=C1\C[C@H]2[C@](C)(C(=O)O)CCC[C@]2(C)c2cc(Cl)c(C(C)C)c(Cl)c21	145
CO/N=C1\C[C@H]2[C@](C)(C(=O)O)CCC[C@]2(C)c2ccc(C(C)C)cc21	153
CC(C)c1ccc2c(c1)/C(=N/O)C[C@H]1[C@](C)(C(=O)O)CCC[C@]21C	121
